Laboratory results from ChEMBL document CHEMBL1150420, “A peptoid antagonist of VEGF receptor 2 recognizes a 'hotspot' in the extracellular domain distinct from the hormone-binding site” (Bioorg Med Chem, 2008).
Active and inactive are the calls of the source. The calls are words filed in the database; no cut-off is given here. Numbered stars: 1 amine (or outer) side, 2 acyl side, 3 side chain; on linkers, the order of the positions; unused ones are H or OH. Bridge positions count the residues as written; N and C are the ends. Square brackets hold non-standard residues; d marks the D form. Peptide text beside a SMILES is read from it. I, II: the chains in the order shown. ξ: configuration not given here. Gly(N(CH2)2(3-indolyl)) = O=C(O)CNCCc1c[nH]c2ccccc12; Gly(N-piperonyl) = O=C(O)CNCc1ccc2c(c1)OCO2; X1 = CC(c1ccccc1)N(CC(=O)[*:2])[*:1]; NFurfurylGly = O=C(O)CNCc1ccco1; NAllylGly = C=CCNCC(=O)O; Nleu = CC(C)CNCC(=O)O; Nlys = NCCCCNCC(=O)O; ξK = NCCCCC(N)C(=O)O; Ahx = NCCCCCC(=O)O; Nme = COCCNCC(=O)O; βAla = NCCC(=O)O

Columns and labels:
[1] = biological target: Vascular endothelial growth factor receptor 1 (Homo sapiens) (UniProt P17948); assay: Binding affinity to human recombinant VEGFR1(1-3) N terminal domain by ELISA like binding assay
How it was run: (§1)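 Plates coated overnight at 4 °C with recombinant human VEGFR ECD at 1 µg/mL in carbonate buffer pH 9.5, then washed and blocked. Serial dilutions of FITC-labelled peptoid in blocking buffer or TBST were added for 1 h at room temperature. After five PBS washes, retained fluorescence was read at 520 nm. KD was taken from the titration.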

[2] = biological target: Vascular endothelial growth factor receptor 1 (Homo sapiens) (UniProt P17948); assay: Binding affinity to human recombinant VEGFR1 extracellular domain by ELISA like binding assay; how it was run: as §1
[3] = biological target: T1, Vascular endothelial growth factor receptor 2 (Homo sapiens, UniProt P35968); assay: Displacement of GU40C-FITC form human recombinant VEGFR2 extracellular domain by ELISA like binding assay
[4] = biological target: T1, Vascular endothelial growth factor receptor 2; assay: Binding affinity to human recombinant VEGFR2 extracellular domain by ELISA like binding assay; how it was run: as §1
[5] = biological target: T1, Vascular endothelial growth factor receptor 2; assay: Displacement of fluorescein-labeled GU40C4 from human recombinant VEGFR2 extracellular domain by ELISA like binding assay

Chain of Vascular endothelial growth factor receptor 1 (Homo sapiens) (P17948 whole entry, the tested form may be a part): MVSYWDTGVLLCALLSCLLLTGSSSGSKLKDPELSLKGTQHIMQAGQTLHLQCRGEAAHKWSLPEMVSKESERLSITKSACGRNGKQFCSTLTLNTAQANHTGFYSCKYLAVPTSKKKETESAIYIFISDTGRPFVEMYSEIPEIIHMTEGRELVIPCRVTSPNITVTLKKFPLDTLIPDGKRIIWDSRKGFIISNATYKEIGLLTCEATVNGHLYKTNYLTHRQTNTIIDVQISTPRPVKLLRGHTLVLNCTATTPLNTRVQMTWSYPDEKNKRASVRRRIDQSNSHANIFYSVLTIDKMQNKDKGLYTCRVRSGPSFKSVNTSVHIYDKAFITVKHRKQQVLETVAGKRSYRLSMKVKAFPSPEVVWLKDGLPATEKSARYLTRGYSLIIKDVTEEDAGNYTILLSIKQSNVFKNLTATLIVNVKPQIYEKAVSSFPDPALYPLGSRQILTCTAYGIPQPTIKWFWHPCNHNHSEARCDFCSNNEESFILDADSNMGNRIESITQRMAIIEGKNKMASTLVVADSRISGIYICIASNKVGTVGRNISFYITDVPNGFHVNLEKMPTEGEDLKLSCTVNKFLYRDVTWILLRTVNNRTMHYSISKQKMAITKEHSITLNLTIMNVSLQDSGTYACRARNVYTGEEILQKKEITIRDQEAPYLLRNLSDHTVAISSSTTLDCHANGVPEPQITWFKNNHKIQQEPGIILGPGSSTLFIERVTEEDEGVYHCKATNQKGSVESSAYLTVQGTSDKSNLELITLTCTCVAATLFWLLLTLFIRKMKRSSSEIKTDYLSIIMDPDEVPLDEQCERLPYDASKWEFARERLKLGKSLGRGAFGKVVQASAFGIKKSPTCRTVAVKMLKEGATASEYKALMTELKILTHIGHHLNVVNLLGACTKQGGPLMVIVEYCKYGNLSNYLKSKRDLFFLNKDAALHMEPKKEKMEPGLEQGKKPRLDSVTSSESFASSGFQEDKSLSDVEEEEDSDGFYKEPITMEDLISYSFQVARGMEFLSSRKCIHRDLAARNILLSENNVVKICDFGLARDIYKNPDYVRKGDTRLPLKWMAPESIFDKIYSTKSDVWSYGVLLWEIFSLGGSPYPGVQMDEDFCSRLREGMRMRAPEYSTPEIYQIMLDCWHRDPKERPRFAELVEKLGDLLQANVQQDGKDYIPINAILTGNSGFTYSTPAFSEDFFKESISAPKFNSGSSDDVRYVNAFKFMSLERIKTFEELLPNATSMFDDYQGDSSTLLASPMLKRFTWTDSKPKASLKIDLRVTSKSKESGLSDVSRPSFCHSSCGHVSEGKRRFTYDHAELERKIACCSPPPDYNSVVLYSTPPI
T1 sequence (P35968 whole entry, the tested form may be a part): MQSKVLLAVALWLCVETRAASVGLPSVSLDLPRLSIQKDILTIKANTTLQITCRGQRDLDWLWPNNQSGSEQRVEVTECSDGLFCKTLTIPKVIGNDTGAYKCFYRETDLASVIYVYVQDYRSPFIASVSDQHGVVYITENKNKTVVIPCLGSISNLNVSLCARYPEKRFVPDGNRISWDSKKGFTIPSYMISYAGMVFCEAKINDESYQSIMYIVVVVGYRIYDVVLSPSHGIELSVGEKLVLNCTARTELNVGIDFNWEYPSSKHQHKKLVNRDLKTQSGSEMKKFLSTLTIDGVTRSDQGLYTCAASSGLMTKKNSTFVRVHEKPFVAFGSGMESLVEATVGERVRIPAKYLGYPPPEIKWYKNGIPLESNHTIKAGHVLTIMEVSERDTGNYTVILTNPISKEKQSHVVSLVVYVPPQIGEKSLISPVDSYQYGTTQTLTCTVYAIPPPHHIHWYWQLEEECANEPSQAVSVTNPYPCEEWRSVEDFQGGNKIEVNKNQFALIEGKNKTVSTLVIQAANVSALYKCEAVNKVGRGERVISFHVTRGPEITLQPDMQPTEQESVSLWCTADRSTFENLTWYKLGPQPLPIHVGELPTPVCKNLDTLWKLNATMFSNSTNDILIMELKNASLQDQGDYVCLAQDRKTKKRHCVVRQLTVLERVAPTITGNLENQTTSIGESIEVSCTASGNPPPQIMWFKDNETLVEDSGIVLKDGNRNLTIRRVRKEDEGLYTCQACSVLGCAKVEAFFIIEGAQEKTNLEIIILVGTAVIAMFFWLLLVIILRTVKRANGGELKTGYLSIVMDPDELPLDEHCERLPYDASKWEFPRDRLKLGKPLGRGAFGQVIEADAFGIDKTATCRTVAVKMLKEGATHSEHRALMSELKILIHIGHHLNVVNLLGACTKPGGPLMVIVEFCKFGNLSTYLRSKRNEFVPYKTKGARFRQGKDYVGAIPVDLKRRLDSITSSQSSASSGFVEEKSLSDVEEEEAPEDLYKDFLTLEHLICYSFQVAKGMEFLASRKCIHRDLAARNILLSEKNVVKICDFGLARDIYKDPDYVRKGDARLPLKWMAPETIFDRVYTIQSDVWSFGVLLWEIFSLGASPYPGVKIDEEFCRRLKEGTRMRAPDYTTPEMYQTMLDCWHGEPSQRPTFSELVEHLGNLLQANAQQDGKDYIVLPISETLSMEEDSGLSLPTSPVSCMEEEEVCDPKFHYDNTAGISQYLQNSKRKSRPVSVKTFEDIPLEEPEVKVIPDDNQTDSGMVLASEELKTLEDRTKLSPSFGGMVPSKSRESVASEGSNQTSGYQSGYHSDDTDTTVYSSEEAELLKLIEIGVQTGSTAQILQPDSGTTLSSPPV

Activity [1]	Activity [2]	Activity [3]	Activity [4]	Kd [4] [nM]	Activity [5]	Compound
Active	Active	Active	Active			CC(C)CN(CC(=O)N(CCCCN)CC(=O)N(CCCCN)CC(N)=O)C(=O)CN(CCCCN)C(=O)CN(Cc1ccc2c(c1)OCO2)C(=O)CN(CCCCN)C(=O)CN(CC(C)C)C(=O)CN(Cc1ccc2c(c1)OCO2)C(=O)CNCCCCN (H-[Nlys][Gly(N-piperonyl)][Nleu][Nlys][Gly(N-piperonyl)][Nlys][Nleu][Nlys][Nlys]-NH2)
Active	Active	Active	Active			C=CCN(CC(=O)N(CCc1c[nH]c2ccccc12)CC(=O)N(CCCCN)CC(=O)N(CC(=O)N(CCCCN)CC(=O)N(CCCCN)CC(N)=O)CC(C)C)C(=O)CN(CC(C)C)C(=O)CN(CCOC)C(=O)CNCCCCN (H-[Nlys][Nme][Nleu][NAllylGly][Gly(N(CH2)2(3-indolyl))][Nlys][Nleu][Nlys][Nlys]-NH2)
Active	Active	Active		1000		CC(C)CN(CC(=O)N(CCCCN)CC(=O)N(CCCCN)CC(N)=O)C(=O)CN(CCCCN)C(=O)CN(CC(C)C)C(=O)CN(CCCCN)C(=O)CN(Cc1ccco1)C(=O)CN(CCCCN)C(=O)CNCCc1c[nH]c2ccccc12 (H-[Gly(N(CH2)2(3-indolyl))][Nlys][NFurfurylGly][Nlys][Nleu][Nlys][Nleu][Nlys][Nlys]-NH2)
Active	Active	Active		1000		CC(C)CN(CC(=O)N(CCCCN)CC(=O)N(CC(=O)N(CC(=O)N(CCCCN)CC(=O)N(CC(=O)N(CCCCN)CC(=O)N(CCCCN)CC(N)=O)CC(C)C)Cc1ccc2c(c1)OCO2)C(C)c1ccccc1)C(=O)CNCCCCN (configuration not stated) (H-[Nlys][Nleu][Nlys][X1][Gly(N-piperonyl)][Nlys][Nleu][Nlys][Nlys]-NH2)
			Active		Active	CC(C)CN(CC(=O)N(CCCCN)CC(=O)N(CC(=O)N(CC(=O)N(CCCCN)CC(=O)N(CC(=O)N(CCCCN)CC(=O)N(CCCCN)CC(=O)NCCCCCC(=O)NCCC(=O)NC(CCCCNC(=O)CN(CCCCN)C(=O)CN(CCCCN)C(=O)CN(CC(C)C)C(=O)CN(CCCCN)C(=O)CN(Cc1ccc2c(c1)OCO2)C(=O)CN(C(=O)CN(CCCCN)C(=O)CN(CC(C)C)C(=O)CNCCCCN)C(C)c1ccccc1)C(N)=O)CC(C)C)Cc1ccc2c(c1)OCO2)C(C)c1ccccc1)C(=O)CNCCCCN (configuration not stated) (I: H-[Nlys][Nleu][Nlys][X1][Gly(N-piperonyl)][Nlys][Nleu][Nlys][Nlys][Ahx][βAla][ξK]-NH2 / II: H-[Nlys][Nleu][Nlys][X1][Gly(N-piperonyl)][Nlys][Nleu][Nlys][Nlys]; amide I:12-II:C)
Active	Active	Active	Active			C=CCN(CC(=O)N(CC(=O)N(CCCCN)CC(=O)N(CCCCN)CC(N)=O)CC(C)C)C(=O)CN(CC(C)C)C(=O)CN(Cc1ccc2c(c1)OCO2)C(=O)CN(CCc1c[nH]c2ccccc12)C(=O)CN(CCCCN)C(=O)CNCCCCN (H-[Nlys][Nlys][Gly(N(CH2)2(3-indolyl))][Gly(N-piperonyl)][Nleu][NAllylGly][Nleu][Nlys][Nlys]-NH2)
